Assay outcomes deposited in PubChem by several laboratories.
Arr AP2 block: inhibitors of human beta-arrestin and AP2 interaction. FITC-arrestin peptide / GST-AP2 beads, flow cytometry; AP2 beta2 appendage carries R879A mutation. inhibition, % at 10 µM. 340,000 tested, 0.31% active;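 active means inhibition above a set limit, near 3 SD of compounds lacking own fluorescence, cut at about 54% in these data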;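 further: plate controls were DMSO wells for no effect and 5 µM unlabelled arrestin peptide for full effect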
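System: GST-tagged AP2 beta2-adaptin appendage (R879A) on 4 µm glutathione beads / Reagent: FITC-arrestin peptide, 50 nM / Detection: HyperCyt-sampled flow cytometry, FL1 channel, ex 488/em 535 nm / Timing: 12 min plus 1 h, RT / Buffer or medium: PBS plus Tween 20 (0.05%) and BSA (0.1%)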
NLRP3 yeast inh: NALP3 inhibition in yeast. Yeast reconstituted NLRP3/ASC/caspase-1, beta-gal luminescence, 24 h. 330,000 tested, 0.39% active. inhibition, % at 10 µM;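 active means inhibition of 50% or more; inactive means inhibition below 50%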;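 further: plate controls were induced DMSO wells for no effect and uninduced yeast grown without galactose for full effect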
NALP1 inh: blocks the NALP1 inflammasome reconstituted in yeast. S. cerevisiae NALP1/ASC/caspase-1 growth, X-gal OD620, 72 h. AID 2071. inhibition, % at 10 µM. 280,000 tested, 0.61% active; in the data active means inhibition mostly above about 24%, no sharp cut-off; inactive means mostly below about 32%
ALR H2O2 inh: blocks human ALR sulfhydryl oxidase activity. P55789. purified ALR, DTT oxidation, H2O2 HRP-luminol luminescence. inhibition, % (concentration not given with the values). 290,000 tested, 3.8% active. AID 485317;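 active means mean replicate inhibition above about 79%, with every replicate also reaching it, limit read from the data; inconclusive means only one of the two criteria met; inactive means mean below limit and not every replicate reaching it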
PolyA inhibitor: inhibitors of polyadenylation in S. cerevisiae | activity score, % at 12 µM | 300,000 tested, 0.02% active | AID 1875 | S. cerevisiae SKY197-pL101 polyadenylation reporter, beta-gal luminescence; efflux-impaired pdr1/pdr3 knockout yeast; score 100 = 6 SD above DMSO;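 active means lowest replicate activity score at least 50, where 100 means six control SD above control mean; inconclusive means lowest score under 50 but half or more replicates reach 50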;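 further: yeast exposed to compound for 9 h at 30 °C; higher score means more reporter readthrough which indicates perturbed polyadenylation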
Pemphigus Ab inh: human desmoglein-3 autoantibody binding inhibition; P32926; DSG3-coupled beads, scFv-anti-DSG3-GFP binding, flow cytometry; stronger effect = lower value; binding (percent of control), % at 10 µM; 310,000 tested, 0.48% active;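 active means binding more than 3 SD below its plate's average and above zero; inconclusive means below that plate limit but binding exactly zero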;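 further: hits lower antibody fragment binding to DSG3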
* = called active by the depositor; ? = inconclusive; . = no result shown. Only some compounds are listed: those with a hit (about 4.6% of all), similar ones and a draw of the others.

SMILES | Arr AP2 block | NLRP3 yeast inh | NALP1 inh | ALR H2O2 inh | PolyA inhibitor | Pemphigus Ab inh
COc1ccc(/C=N/Nc2nc(Nc3ccccc3)nc(N3CCCCC3)n2)cc1OC | -7.4 | 24.3 | 15.8 | 98.4* | 0.0 | 88.9
Cc1ccc(C(=O)C2=C(O)C(=O)N(Cc3cccnc3)C2c2ccc(Cl)c(Cl)c2)o1 (stereo not given) | 5.3 | 9.8 | 3.1 | 87.6* | -31.4 | 108.2
Cc1ccc(Nc2ccc(NCc3ccccc3)nn2)cc1C | 1.3 | 22.6 | 40.4 | 26.9 | 6.9 | 123.5
COc1cc(/C=N/Nc2ccc(F)cc2F)cc(OC)c1O | 8.2 | -32.6 | 19.0 | 99.2* | -10.2 | 102.8
O=C(Nc1ccncc1)c1cc(S(=O)(=O)N2CCOCC2)ccc1Cl | -0.8 | 14.5 | . | . | -4.6 | 108.1
COc1ccc(NC(=O)CSCC(=O)NCc2ccco2)cc1 | -5.2 | 5.2 | . | 54.6 | 9.7 | 98.7
CCOc1ccccc1Oc1coc2cc(OCC(=O)O)ccc2c1=O | 10.9 | -4.0 | 18.5 | -1.2 | 14.8 | 104.9
Cc1c(NC(=O)CN2C(=O)NC3(CCCCC3)C2=O)c(=O)n(-c2ccccc2)n1C | 35.2 | 1.5 | -11.2 | -0.9 | -9.0 | .
O=C(COC(=O)CNC(=O)c1ccc(Cl)c([N+](=O)[O-])c1)NC(=O)CN1CCCC1=O | 1.9 | 11.3 | . | -3.2 | 1.4 | ?
CCn1c(C)nc2cc(C(=O)NNC(=S)Nc3ccc(C)cc3)ccc21 | 12.6 | 16.8 | . | 85.6* | 1.6 | 98.2
O=C1Nc2ccccc2C(=O)N2C[C@@H](O)C[C@H]12 | -3.0 | 5.6 | 23.2 | . | ? | 111.6
Cn1c(SCC(=O)OCc2ccccc2)nnc1-c1ccco1 | -7.0 | 5.9 | 44.5* | 18.7 | 13.9 | 103.3
CCOc1ccc(C(=O)CSCC(=O)O)cc1 | -2.3 | -10.8 | -2.8 | 98.5* | 1.5 | 95.3
O=S(=O)(NC1CCCCC1)c1ccc(Cl)s1 | 3.8 | 49.6 | 40.8* | -1.2 | -22.9 | 123.2
CCCOc1ncnc2c1[nH]c1ccc(OC)cc12 | 5.6 | 31.9 | 8.6 | -2.0 | -5.5 | 112.5
N/C(=N\OC(=O)c1ccco1)c1ccc(Cl)cc1 | 14.2 | 8.2 | 4.0 | 99.4* | -1.4 | 92.6
Cc1ccc(-c2nc(SCC(=O)N(C)c3c(N)n(Cc4ccccc4)c(=O)[nH]c3=O)n[nH]2)cc1 | 3.0 | 10.2 | 15.0 | 2.1 | -6.8 | 106.1
Cc1cccc(NC(=O)CSCC(=O)Nc2ccc(N3CCOCC3)cc2N2CCOCC2)c1 | -3.3 | . | . | . | . | 97.3
Cc1cc(C)cc(NS(=O)(=O)c2c(C(=O)N3CCOCC3)c(C)n(C)c2C)c1 | 7.8 | 9.1 | 5.8 | -0.5 | 10.3 | 99.9
Cc1oc(-c2ccccc2F)nc1CSCC(=O)NC1CCCC1 | -10.7 | 12.7 | 7.5 | -32.7 | -1.5 | 101.2
O=C(COC(=O)c1cc([N+](=O)[O-])ccc1N1CCOCC1)Nc1cccc(F)c1 | -3.9 | 14.6 | 8.9 | -1.7 | -9.5 | 91.8
COC(=O)CNc1c(-c2ccccc2)nc2ccc(Br)cn12 | 8.0 | 10.7 | 23.8 | 98.7* | 1.5 | 98.1
O=C(Cc1ccccc1)NCCSCc1ccco1 | -5.4 | 11.6 | 12.0 | 7.4 | 4.3 | 98.8
O=C(CCS(=O)(=O)c1ccc(F)cc1)N1CCOCC1 | -6.7 | 18.7 | -3.6 | -2.0 | 11.8 | .
CC(=O)N1CCc2cc(S(=O)(=O)NCCC(=O)Nc3cc(C)cc(C)c3)ccc21 | -1.6 | 14.1 | 40.2* | -15.1 | 11.9 | 101.0
SMILES | Arr AP2 block | NLRP3 yeast inh | NALP1 inh | ALR H2O2 inh | PolyA inhibitor | Pemphigus Ab inh
CC(=O)Oc1ccc(C23c4ccccc4C2(OC(C)=O)c2cc(OC(C)=O)ccc23)cc1 (stereo not given) | -17.3 | . | . | . | . | 92.1
CCC(C)/C(C)=N/NC(=O)c1ccc(COc2ccc(Cl)c(C)c2)cc1 (stereo not given) | 8.2 | . | 27.9 | 99.1* | . | 101.0
COc1ccc(NC(=O)CSc2cn[nH]n2)c(OC)c1 | 11.4 | 15.9 | 2.2 | -7.0 | -11.1 | 98.6
COc1cc(/C=N/NC(=O)Cn2nnc3ccccc32)ccc1O | -4.7 | -7.3 | 6.9 | 92.2* | -24.0 | 102.6
N#Cc1ccccc1S(=O)(=O)N1CCN(CC(O)c2ccccc2)CC1 (stereo not given) | 42.7 | 11.1 | -1.0 | -5.5 | -6.0 | .
O=C(CSc1n[nH]c(-c2ccccc2)n1)c1ccccc1 | -2.6 | 13.9 | . | 97.2* | -16.8 | 109.7
Cc1csc2nc(O)c(C(=O)NCCCc3ccccc3)c(=O)n12 | 27.2 | 44.9 | . | -4.8 | 17.3 | 99.1
CC(C)(C)S(=O)(=O)N1C[C@@H]2C(=CC[C@H]3C(=O)N(c4ccccc4)C(=O)[C@@H]23)[C@@H]1CCO | 14.1 | . | . | . | . | 102.4
Cc1ccccc1N1C(=O)CC(Nc2ccc3c(c2)OCO3)C1=O (stereo not given) | 21.6 | 2.8 | 7.3 | 94.9* | -13.3 | 98.9
COc1cc(/C=C2\N=C(C)OC2=O)cc(Cl)c1OC(C)=O | -4.0 | -9.1 | 5.1 | 14.6 | 25.7 | 98.6
Cc1nnc(N2C(=O)C(O)=C(C(=O)c3ccco3)C2c2ccc(C(C)C)cc2)s1 (stereo not given) | -14.2 | 27.2 | 9.9 | 96.7* | 14.9 | 115.2
CNc1nc(-c2ccc(S(=O)(=O)N3CCCCC3)cc2)cs1 | -8.4 | -5.3 | . | 19.5 | . | 81.7*
O=C(Nc1ccc(N2CCOCC2)cc1N1CCOCC1)c1cccs1 | -2.1 | 17.4 | 19.0 | 78.3* | -9.5 | .
CC(C)c1ccc(NC2CCCN(C(=O)c3cccnc3)C2)cc1 (stereo not given) | 3.8 | 5.5 | 15.7 | 68.8 | -3.6 | .
Nc1nnc2cc(Br)ccc2n1 | . | . | . | . | . | 102.5
CN1C=CC=C/C1=C1\SC(=S)N(c2ccccc2)C1=O | 21.9 | 13.1 | 1.0 | 98.8* | -14.3 | 98.1
CS(=O)(=O)Nc1ccccc1C(=O)N1CCN(c2ccccc2)CC1 | . | -4.6 | -8.1 | 98.2* | 5.5 | .
COc1ccc(C(=O)NCC(c2cccnc2)N2CCN(c3ccc(F)cc3)CC2)cc1OC (stereo not given) | 5.6 | 4.7 | -33.2 | 85.5* | . | 84.7
COc1ccc(-c2cccc(NS(=O)(=O)c3cc([N+](=O)[O-])c(C)c([N+](=O)[O-])c3)c2)nn1 | -10.0 | 16.5 | . | . | -0.3 | ?
CCC(=O)N1CCN=C1SCc1cccc(F)c1 | 18.4 | -0.6 | 5.4 | 96.5* | -0.1 | 103.1
CCOc1cc(/C=N/NC(=O)c2c(-c3ccccc3)noc2C)ccc1O | . | 4.3 | -18.9 | 95.9* | 3.0 | 99.7
CCOC(=O)c1c(Cc2ccccc2)c[nH]c1C | 12.7 | 20.2 | 2.0 | 95.0* | -9.3 | 107.9
CSCc1ccc(C(=O)NC2CC(C)(C)Cc3c2cnn3-c2ccc(F)cc2)o1 (stereo not given) | -1.0 | 3.9 | -8.6 | 94.5* | -0.2 | 99.0
C[C@H](CO)N1C[C@H](C)[C@@H](CN(C)S(C)(=O)=O)OCc2cnnn2CCCC1=O | . | . | . | . | . | 101.6
COc1ccc(-c2cn[nH]c2N)cc1 | -3.4 | -13.1 | 14.2 | 91.2* | 11.9 | 113.4
SMILES | Arr AP2 block | NLRP3 yeast inh | NALP1 inh | ALR H2O2 inh | PolyA inhibitor | Pemphigus Ab inh
COC(=O)Cc1[nH]n(-c2nc3ccccc3s2)c(=O)c1C(C)=Nc1ccc(C)cc1 | 35.1 | 21.4 | 7.8 | 98.3* | 6.1 | 104.4
COC(=O)[C@]1(Cc2ccccc2)N[C@H](c2ccc(-c3cc(C(C)=O)cs3)cc2)[C@@H]2C(=O)N(C)C(=O)[C@@H]21 | 7.8 | 0.6 | . | -4.4 | 1.0 | .
O=C(Nc1cccc(Cl)c1)C1CCCN(C2=NS(=O)(=O)c3ccccc32)C1 (stereo not given) | 5.9 | 22.9 | . | . | . | 98.6
CCOc1cc(/C=N/Nc2ncc(C)c(=O)[nH]2)ccc1O | 34.4 | 1.2 | -11.0 | 99.7* | -1.7 | 90.1
CNC(=S)NNC(=O)c1sc2cc(C(F)(F)F)cnc2c1-c1ccccn1 | -5.4 | 15.3 | -4.4 | -4.5 | -25.5 | 96.0
CC(C(=O)Nc1sccc1C(N)=O)N1C(=O)C2CC=CCC2C1=O (stereo not given) | -6.9 | 6.3 | -8.2 | 96.8* | -6.9 | .
